The IC50 is the concentration that inhibits the measured activity by half. Low values mean greater potency in that assay, high ones weaker potency in that assay.

We go through seven molecules from paper PMC2095803 (Nucleic Acids Research, 2007).

Data set [1] addresses T1, Vent(exo−) DNA polymerase (Thermococcus litoralis, UniProt P30317, D141A/E143A).
T1 sequence (P30317 with tags, fused parts or gaps D141A/E143A): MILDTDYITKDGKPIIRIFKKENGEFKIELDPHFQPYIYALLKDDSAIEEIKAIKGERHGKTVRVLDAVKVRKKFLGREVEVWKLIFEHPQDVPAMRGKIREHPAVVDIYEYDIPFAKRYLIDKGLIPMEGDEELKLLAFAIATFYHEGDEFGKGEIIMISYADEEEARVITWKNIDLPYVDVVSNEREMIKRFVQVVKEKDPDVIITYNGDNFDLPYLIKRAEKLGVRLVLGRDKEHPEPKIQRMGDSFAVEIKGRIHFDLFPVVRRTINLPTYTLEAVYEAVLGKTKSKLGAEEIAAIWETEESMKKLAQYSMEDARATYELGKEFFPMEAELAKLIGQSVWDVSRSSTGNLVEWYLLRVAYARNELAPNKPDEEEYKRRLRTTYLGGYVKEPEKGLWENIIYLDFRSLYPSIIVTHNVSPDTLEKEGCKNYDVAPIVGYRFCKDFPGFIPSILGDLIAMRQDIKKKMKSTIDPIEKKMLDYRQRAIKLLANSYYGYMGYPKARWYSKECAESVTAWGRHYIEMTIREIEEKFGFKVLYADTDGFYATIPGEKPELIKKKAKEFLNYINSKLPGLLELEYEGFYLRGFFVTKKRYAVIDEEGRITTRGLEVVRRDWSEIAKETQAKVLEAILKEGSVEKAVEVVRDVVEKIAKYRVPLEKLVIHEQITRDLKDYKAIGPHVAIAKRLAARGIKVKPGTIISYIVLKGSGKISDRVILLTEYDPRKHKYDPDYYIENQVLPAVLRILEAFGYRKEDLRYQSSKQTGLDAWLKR
The conditions noted are these: screening with eight different DNA polymerases; cited from earlier work.

Data set [2] in a line: UV deprotection studies of 5′-O-TBS derivatives. The conditions noted are these: for DT1/2 (deprotection half-life time) at 302 nm / DT1/2 (deprotection half-life time) at 365 nm: 1 mM in methanol, 0.5 mW transilluminator, triplicate. The format is physicochemical. In short, it runs like this:
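The test compound, in methanol at 1 mM in a scintillation vial, was irradiated with a 0.5 mW transilluminator at 302 or 365 nm. Aliquots taken at time intervals went to reverse-phase HPLC to follow loss of starting material and appearance of the deprotected product (loss of the 2-nitrobenzyl group). DT1/2 is the time at 50% deprotection, read from kinetic plots. Each compound was run in triplicate.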

Data set [3] concerns the target T2, Bst DNA polymerase (Geobacillus stearothermophilus, UniProt P52026).
T2 sequence (P52026 289-876 limits assumed): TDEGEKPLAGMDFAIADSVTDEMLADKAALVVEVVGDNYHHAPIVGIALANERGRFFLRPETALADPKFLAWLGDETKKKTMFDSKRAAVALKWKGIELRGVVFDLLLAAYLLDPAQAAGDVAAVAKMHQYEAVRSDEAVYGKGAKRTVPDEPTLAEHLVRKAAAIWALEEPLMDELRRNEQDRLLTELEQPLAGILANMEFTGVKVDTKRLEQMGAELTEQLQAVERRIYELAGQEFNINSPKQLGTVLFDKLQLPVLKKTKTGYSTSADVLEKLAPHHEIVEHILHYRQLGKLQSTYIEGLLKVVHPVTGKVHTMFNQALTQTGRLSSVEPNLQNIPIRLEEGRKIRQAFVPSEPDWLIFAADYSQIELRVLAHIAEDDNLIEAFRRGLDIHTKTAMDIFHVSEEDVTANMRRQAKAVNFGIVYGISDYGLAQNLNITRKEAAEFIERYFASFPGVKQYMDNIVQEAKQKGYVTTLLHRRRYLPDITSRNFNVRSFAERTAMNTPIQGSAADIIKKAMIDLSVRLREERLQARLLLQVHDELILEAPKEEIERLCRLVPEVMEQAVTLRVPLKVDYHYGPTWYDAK
The data set is described as follows: Oligonucleotide template assay. It counts as biochemical, Bacillus stearothermophilus. The conditions noted are these: for Incorporation: Bst, five-base poly-thymidine template, high concentrations (100 μM).

Data set [4] concerns the target T2, Bst DNA polymerase. The data set is described as follows: PEP. The format is biochemical, Bacillus stearothermophilus.
For data set [5], the target named is T1, Vent(exo−) DNA polymerase. The data set is described as follows: PEP. The format is biochemical.
For data set [6], the target named is T3, DeepVent(exo−) DNA polymerase (Pyrococcus sp. GB-D, UniProt Q51334, D141A/E143A).
T3 sequence (Q51334 with tags, fused parts or gaps D141A/E143A): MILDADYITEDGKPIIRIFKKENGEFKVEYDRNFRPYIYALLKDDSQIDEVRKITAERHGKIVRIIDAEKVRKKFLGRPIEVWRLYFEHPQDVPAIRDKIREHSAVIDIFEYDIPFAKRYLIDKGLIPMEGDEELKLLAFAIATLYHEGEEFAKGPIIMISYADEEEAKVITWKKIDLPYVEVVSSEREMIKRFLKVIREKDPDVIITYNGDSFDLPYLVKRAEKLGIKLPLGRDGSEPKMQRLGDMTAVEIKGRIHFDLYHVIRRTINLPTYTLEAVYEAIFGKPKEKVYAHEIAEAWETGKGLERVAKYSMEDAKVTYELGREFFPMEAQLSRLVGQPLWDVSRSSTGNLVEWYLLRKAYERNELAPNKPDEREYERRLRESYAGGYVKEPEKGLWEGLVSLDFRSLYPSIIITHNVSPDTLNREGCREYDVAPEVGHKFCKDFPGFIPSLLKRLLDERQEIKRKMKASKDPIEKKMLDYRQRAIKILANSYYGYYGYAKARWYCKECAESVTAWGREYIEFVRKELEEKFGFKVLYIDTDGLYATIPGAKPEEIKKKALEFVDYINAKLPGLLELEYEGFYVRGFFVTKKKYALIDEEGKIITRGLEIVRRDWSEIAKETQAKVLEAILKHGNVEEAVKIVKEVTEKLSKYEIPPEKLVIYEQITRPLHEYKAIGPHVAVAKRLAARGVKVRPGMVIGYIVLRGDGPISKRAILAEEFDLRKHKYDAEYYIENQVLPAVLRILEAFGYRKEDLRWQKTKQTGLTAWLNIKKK
The data set is described as follows: PEP. The format is biochemical, Pyrococcus species GB-D.

As for `C=CCO[C@H]1C[C@H](n2cnc3c(N)ncnc32)O[C@@H]1COP(=O)(O)OP(=O)(O)OP(=O)(O)O` [3′-O-allyl-dATP], in data set [1], the “Activity as polymerase substrate” value is given as “limited activity at high micromolar concentrations”. On to `CC(C)(C)[Si](C)(C)OC[C@H]1O[C@@H](n2cnc3c(N)ncnc32)C[C@@H]1OCc1ccccc1[N+](=O)[O-]` [Compound Ib, 5’-O-tert-Butyldimethylsilyl-3’-O-(2-nitrobenzyl)-2’-deoxyadenosine], for which, in data set [2], the “DT1/2 (deprotection half-life time) at 302 nm” value was 1 min and the “DT1/2 (deprotection half-life time) at 365 nm” value was 2.53 min. Consider `CC(C)(C)[Si](C)(C)OC[C@H]1O[C@@H](n2cnc3c(NCc4ccccc4[N+](=O)[O-])ncnc32)C[C@@H]1O` [IIIb, N^6-(2-Nitrobenzyl)-5’-O-tert-butyldimethylsilyl-2’-deoxyadenosine], for which, in data set [2], the “DT1/2 (deprotection half-life time) at 302 nm” value was 0.767 min and the “DT1/2 (deprotection half-life time) at 365 nm” value stood at 2.4 min. Turning to `CC(C)(C)[Si](C)(C)OC[C@H]1O[C@@H](n2cnc3c(N(Cc4ccccc4[N+](=O)[O-])Cc4ccccc4[N+](=O)[O-])ncnc32)C[C@@H]1O` [IIb, N^6, N^6-Bis-(2-nitrobenzyl)-5’-O-tert-butyldimethylsilyl-2’deoxyadenosine], the “Deprotection rate relative to compound Ib” value in data set [2] (faster than Ib at both deprotection wavelengths (302 and 365 nm)) is “approximately 3 fold”.

With `O=[N+]([O-])c1ccccc1CN(Cc1ccccc1[N+](=O)[O-])c1ncnc2c1ncn2[C@H]1C[C@H](O)[C@@H](COP(=O)(O)OP(=O)(O)OP(=O)(O)O)O1` [IIc, N^6, N^6-Bis-(2-nitrobenzyl)-2’-deoxyadenosine-5’-triphosphate], at Bst DNA polymerase [3], the “Activity by DNA polymerase incorporation assays” value is “inactive” and the Incorporation result is recorded as “did not show significant incorporation”. For the molecule `Nc1ncnc2c1ncn2[C@H]1C[C@H](OCc2ccccc2[N+](=O)[O-])[C@@H](COP(=O)(O)OP(=O)(O)OP(=O)(O)O)O1` [Ic, 3’-O-(2-Nitrobenzyl)-2’-deoxyadenosine-5’-triphosphate], on Bst DNA polymerase [3], the “Activity by DNA polymerase incorporation assays” value was “inactive” and the Incorporation result is recorded as “did not show significant incorporation”. Turning to `Nc1ncnc2c1ncn2[C@H]1C[C@H](O)[C@@H](COP(=O)(O)OP(=O)(O)OP(=O)(O)O)O1` [dATP, 2′-Deoxyadenosine triphosphate], the IC50 was found to be 1.2 ± 0.1 nM against Bst DNA polymerase [4], 1.6 ± 0.2 nM in data set [5] and 2.8 ± 0.2 nM in data set [6].
